Values after ≈ are worked out from the molar mass of the structure shown. Active and inactive are the calls of the source. The calls are words filed in the database; no cut-off is given here.
Columns and labels:
PBMC [1] = assay: Inhibition of LPS-induced TNFalpha biosynthesis in human PBMC; type: functional, cell-based
Procedure, shortened: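 PBMCs isolated from human whole blood by Ficoll–Hypaque density gradient centrifugation, resuspended at 5 · 10⁶/mL in RPMI with 10% fetal bovine serum. Cells preincubated with compound (0.2% DMSO) 5 min at RT, then LPS added (200 ng/mL stock), 6 h at 37 °C. Medium TNFα measured by ELISA; IC₅₀ from linear regression. Duplicate typical.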

[2] = target: Mitogen-activated protein kinase 14 (Homo sapiens, UniProt Q16539)
[3] = target: Tyrosine-protein kinase Lck (Homo sapiens, UniProt P06239); assay: Inhibition of Lck
Mus musculus [4] = assay: Inhibition of LPS-induced TNFalpha production in mouse at 5 mg/kg, po administered 4 hrs before LPS challenge relative to control; type: functional
Procedure, shortened: (§1)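 Mice given 5 mg/kg orally, then LPS challenge after a 4 h or 24 h pre-dosing interval. Circulating TNFα reduction reported as percent versus vehicle, mean ± SD, n = 8 animals; Student's t-test.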

Serum = assay: Drug level in LPS challenged mouse serum at 5 mg/kg, po; type: ADME, organism-based; design: dose 5 mg/kg, route oral; settings: in vivo, read-out: Drug uptake
Procedure, shortened: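 Serum drug concentration in mice measured in the LPS challenge study after 5 mg/kg oral dosing, 4 h or 24 h pre-dosing interval.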

[5] = Cmax in rat at 10 mg/kg, po; type: ADME, organism-based; design: dose 10 mg/kg, route oral; settings: in vivo
Procedure, shortened: (§2)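 Rat pharmacokinetics: iv dose 1 mg/kg and po dose 10 mg/kg, vehicle PEG300, n = 3 animals.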

[6] = AUC (0 to 24hrs) in rat at 10 mg/kg, po; type: ADME, organism-based; design: time < 24 hr, dose 10 mg/kg, route oral; settings: plasma
[7] = Drug level in rat at 10 mg/kg, po after 24 hrs; type: ADME, organism-based; design: dose 10 mg/kg, route oral; settings: in vivo, read-out: Drug uptake; procedure, shortened: as §2
[8] = Oral bioavailability in rat at 10 mg/kg; type: ADME, organism-based; settings: in vivo; procedure, shortened: as §2
Rattus norvegicus [9] = assay: Inhibition of disease progression in rat adjuvant-induced arthritis model assessed as paw swelling at 1 mg/kg, po qd; type: functional, organism-based; design: dose 1 mg/kg
Procedure, shortened: (§3)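 Rat adjuvant-induced arthritis, compound given orally once daily; disease progression read as paw swelling over study days 10–21 versus vehicle; Student's t-test.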

Rattus norvegicus [10] = assay: Inhibition of disease progression in rat adjuvant-induced arthritis model assessed as paw swelling at 3 mg/kg, po qd; type: functional, organism-based; design: dose 3 mg/kg; procedure, shortened: as §3
Rattus norvegicus [11] = assay: Inhibition of disease progression in rat adjuvant-induced arthritis model assessed as paw swelling at 0.3 mg/kg, po qd; type: functional; procedure, shortened: as §3
[12] = Drug level in rat serum at 1 mg/kg after 18 hrs; type: ADME, organism-based; design: dose 1 mg/kg; settings: read-out: Drug uptake
Procedure, shortened: (§4)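 Terminal serum concentrations in adjuvant-arthritis rats taken 18 h after the final once-daily oral dose.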

[13] = Drug level in rat serum at 3 mg/kg after 18 hrs; type: ADME, organism-based; design: dose 3 mg/kg; settings: read-out: Drug uptake; procedure, shortened: as §4
Rattus norvegicus [14] = species: Rattus norvegicus; assay: Inhibition of LPS-induced TNFalpha production in Lewis rat by ELISA; type: functional
Procedure, shortened: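 Rats dosed orally; two hours later LPS (10 µg, E. coli […]) in 1 mL PBS given IP. Dose–response used to derive oral ED₅₀.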

PBMC [15] = assay: Inhibition of LPS-induced IL1-beta production in human PBMC; type: functional, cell-based
Blood [16] = assay: Inhibition of LPS-induced TNFalpha production in human whole blood; type: functional, tissue-based
Blood [17] = assay: Inhibition of LPS-induced IL1-beta production in human whole blood; type: functional, tissue-based
Liver microsomes [18] = assay: Metabolic stability in human liver microsomes; type: ADME, Microsome
Liver microsomes [19] = assay: Metabolic stability in rat liver microsomes; type: ADME, Microsome
Liver = assay: Metabolic stability in mouse liver microsomes; type: ADME, Microsome
Cytochrome P450 1A2 = target: T1, Cytochrome P450 1A2 (Homo sapiens, UniProt P05177); assay: Inhibition of CYP1A2; type: ADME
T1 sequence (P05177 whole entry): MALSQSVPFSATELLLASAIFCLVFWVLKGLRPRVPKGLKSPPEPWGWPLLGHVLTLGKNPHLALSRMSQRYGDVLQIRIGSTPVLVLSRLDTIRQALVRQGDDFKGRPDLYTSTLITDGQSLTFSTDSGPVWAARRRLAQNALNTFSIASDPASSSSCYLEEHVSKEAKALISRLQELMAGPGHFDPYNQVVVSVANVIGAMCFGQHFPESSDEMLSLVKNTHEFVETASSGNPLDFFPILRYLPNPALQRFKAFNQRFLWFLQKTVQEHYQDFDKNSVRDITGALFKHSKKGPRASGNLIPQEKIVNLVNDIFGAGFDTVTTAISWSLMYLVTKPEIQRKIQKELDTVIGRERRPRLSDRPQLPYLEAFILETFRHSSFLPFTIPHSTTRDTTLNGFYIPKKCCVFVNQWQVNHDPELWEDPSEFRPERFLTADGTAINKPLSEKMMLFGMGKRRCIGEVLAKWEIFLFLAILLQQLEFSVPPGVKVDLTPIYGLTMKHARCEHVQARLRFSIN

Cytochrome P450 2C9 = Cytochrome P450 2C9 (Homo sapiens, UniProt P11712); assay: Inhibition of CYP2C9; type: ADME
Cytochrome P450 2C19 = Cytochrome P450 2C19 (Homo sapiens, UniProt P33261); assay: Inhibition of CYP2C19; type: ADME
Cytochrome P450 2D6 = Cytochrome P450 2D6 (Homo sapiens, UniProt P10635); assay: Inhibition of CYP2D6; type: ADME
Cytochrome P450 3A4 = Cytochrome P450 3A4 (Homo sapiens, UniProt P08684); assay: Inhibition of CYP3A4; type: ADME
hERG (KCNH2) = hERG (KCNH2) (Homo sapiens, UniProt Q12809); assay: Inhibition of human ERG at 30 uM by patch clamp assay
[20] = Protein binding in human; type: ADME, organism-based; settings: in vivo, read-out: PB (converted)
[21] = Permeability across human Caco-2 cells; type: ADME, cell-based; settings: read-out: permeability
[22] = Aqueous solubility at pH 6.5; type: physicochemical; settings: buffer
[23] = Half life in rat at 1 mg/kg, iv; type: ADME, organism-based; design: dose 1 mg/kg, route intravenous; settings: in vivo; procedure, shortened: as §2
[24] = Clearance in rat at 1 mg/kg, iv; type: ADME, organism-based; design: dose 1 mg/kg, route intravenous; settings: in vivo; procedure, shortened: as §2
[25] = Volume of distribution at steady state in rat at 1 mg/kg, iv; type: ADME, organism-based; design: dose 1 mg/kg, route intravenous; settings: in vivo, read-out: Vdss; procedure, shortened: as §2
Mus musculus [26] = assay: Inhibition of LPS-induced TNFalpha production in mouse at 5 mg/kg, po administered 24 hrs before LPS challenge relative to control
Mus musculus [27] = assay: Inhibition of LPS-induced TNFalpha production in mouse at 5 mg/kg, po administered 24 hrs before LPS challenge relative to control; type: functional, organism-based; design: dose 5 mg/kg; procedure, shortened: as §1

Tyrosine-protein kinase Lck, sequence (P06239 whole entry): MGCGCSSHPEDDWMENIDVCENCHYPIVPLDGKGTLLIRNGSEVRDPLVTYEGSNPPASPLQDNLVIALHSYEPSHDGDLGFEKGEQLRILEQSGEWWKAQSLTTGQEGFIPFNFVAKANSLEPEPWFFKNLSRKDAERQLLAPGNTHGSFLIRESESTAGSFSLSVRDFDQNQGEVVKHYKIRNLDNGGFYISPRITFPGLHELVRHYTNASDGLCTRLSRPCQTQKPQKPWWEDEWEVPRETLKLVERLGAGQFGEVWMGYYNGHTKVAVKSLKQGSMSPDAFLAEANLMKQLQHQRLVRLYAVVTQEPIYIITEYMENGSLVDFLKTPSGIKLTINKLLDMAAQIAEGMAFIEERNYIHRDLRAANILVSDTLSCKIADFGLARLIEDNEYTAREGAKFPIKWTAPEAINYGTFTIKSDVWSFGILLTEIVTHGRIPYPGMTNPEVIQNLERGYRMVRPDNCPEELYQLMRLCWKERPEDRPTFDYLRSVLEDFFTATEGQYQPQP
Mitogen-activated protein kinase 14, sequence (Q16539 whole entry): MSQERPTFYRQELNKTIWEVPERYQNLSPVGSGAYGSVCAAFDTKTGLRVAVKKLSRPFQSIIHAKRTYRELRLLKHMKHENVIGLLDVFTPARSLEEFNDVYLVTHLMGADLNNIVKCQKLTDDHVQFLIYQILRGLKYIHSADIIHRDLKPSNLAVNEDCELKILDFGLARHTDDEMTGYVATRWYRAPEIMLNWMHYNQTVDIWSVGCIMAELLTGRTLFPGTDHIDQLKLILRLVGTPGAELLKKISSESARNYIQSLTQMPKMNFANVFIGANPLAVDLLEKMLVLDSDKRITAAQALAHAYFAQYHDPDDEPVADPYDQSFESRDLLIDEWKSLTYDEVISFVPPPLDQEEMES
hERG (KCNH2), sequence (Q12809 whole entry): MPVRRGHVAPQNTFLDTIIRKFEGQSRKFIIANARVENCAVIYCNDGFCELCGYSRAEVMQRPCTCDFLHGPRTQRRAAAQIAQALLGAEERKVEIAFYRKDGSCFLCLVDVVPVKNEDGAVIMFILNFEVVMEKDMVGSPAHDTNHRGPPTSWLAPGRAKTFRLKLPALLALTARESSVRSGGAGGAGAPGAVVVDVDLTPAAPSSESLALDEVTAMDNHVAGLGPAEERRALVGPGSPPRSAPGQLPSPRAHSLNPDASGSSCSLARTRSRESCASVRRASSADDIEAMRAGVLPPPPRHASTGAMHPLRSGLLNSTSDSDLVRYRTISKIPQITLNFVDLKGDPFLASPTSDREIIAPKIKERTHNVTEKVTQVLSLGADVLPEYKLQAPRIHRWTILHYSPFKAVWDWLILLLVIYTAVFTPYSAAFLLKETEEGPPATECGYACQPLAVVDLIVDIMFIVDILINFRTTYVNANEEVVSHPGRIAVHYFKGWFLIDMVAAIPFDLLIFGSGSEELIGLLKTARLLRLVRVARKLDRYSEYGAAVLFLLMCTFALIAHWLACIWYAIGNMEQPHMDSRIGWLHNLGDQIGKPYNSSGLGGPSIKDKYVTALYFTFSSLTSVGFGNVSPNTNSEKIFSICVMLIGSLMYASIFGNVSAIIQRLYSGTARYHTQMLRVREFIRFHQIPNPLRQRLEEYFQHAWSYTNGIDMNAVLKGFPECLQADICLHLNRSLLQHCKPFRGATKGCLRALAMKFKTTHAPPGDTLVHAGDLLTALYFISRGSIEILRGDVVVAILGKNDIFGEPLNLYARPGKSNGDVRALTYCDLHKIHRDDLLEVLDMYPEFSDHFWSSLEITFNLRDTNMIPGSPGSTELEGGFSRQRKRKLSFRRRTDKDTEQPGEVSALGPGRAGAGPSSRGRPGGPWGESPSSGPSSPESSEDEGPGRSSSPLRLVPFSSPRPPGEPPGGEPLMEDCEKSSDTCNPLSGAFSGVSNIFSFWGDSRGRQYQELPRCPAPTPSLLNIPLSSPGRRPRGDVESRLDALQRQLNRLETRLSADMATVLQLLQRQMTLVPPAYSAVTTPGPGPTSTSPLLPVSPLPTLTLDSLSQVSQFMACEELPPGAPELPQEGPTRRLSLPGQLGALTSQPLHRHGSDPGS
Cytochrome P450 3A4, sequence (P08684 whole entry): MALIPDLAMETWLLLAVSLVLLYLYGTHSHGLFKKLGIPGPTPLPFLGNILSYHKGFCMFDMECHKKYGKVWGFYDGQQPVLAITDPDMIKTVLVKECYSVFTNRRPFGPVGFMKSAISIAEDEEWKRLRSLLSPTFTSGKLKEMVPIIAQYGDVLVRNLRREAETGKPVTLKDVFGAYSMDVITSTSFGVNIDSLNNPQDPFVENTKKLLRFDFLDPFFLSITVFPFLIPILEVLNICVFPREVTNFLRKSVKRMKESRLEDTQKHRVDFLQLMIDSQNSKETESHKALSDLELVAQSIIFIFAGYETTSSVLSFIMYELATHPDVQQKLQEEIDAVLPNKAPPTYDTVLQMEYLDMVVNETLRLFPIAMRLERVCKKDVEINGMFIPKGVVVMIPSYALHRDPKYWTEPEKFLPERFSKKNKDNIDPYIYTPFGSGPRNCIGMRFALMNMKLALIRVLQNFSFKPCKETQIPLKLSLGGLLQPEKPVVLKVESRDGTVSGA
Cytochrome P450 2C9, sequence (P11712 whole entry): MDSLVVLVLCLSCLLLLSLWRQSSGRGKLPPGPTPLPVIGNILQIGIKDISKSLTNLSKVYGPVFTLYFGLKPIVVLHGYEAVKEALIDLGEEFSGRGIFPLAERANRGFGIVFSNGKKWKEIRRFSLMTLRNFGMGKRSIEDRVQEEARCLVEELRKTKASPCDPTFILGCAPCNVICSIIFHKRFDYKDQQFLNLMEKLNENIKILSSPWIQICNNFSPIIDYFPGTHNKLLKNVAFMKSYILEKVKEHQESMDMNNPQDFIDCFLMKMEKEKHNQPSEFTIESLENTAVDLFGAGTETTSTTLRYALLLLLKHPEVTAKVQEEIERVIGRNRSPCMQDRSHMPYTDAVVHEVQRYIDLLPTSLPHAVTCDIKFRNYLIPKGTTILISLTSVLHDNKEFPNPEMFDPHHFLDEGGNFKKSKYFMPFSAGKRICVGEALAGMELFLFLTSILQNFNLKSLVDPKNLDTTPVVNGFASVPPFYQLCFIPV
Cytochrome P450 2C19, sequence (P33261 whole entry): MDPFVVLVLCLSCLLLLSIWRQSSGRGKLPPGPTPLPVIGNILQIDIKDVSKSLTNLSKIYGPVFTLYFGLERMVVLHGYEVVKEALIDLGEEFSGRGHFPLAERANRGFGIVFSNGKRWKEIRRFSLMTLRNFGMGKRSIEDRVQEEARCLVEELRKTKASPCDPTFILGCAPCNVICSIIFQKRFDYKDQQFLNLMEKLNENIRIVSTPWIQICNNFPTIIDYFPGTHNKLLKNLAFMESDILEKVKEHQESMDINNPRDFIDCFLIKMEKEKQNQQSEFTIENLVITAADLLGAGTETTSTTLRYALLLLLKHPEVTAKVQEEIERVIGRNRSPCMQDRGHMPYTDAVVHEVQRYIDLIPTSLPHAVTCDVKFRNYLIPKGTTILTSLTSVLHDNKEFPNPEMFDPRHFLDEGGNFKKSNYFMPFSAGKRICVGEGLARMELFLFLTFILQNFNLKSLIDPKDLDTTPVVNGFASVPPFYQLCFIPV
Cytochrome P450 2D6, sequence (P10635 whole entry): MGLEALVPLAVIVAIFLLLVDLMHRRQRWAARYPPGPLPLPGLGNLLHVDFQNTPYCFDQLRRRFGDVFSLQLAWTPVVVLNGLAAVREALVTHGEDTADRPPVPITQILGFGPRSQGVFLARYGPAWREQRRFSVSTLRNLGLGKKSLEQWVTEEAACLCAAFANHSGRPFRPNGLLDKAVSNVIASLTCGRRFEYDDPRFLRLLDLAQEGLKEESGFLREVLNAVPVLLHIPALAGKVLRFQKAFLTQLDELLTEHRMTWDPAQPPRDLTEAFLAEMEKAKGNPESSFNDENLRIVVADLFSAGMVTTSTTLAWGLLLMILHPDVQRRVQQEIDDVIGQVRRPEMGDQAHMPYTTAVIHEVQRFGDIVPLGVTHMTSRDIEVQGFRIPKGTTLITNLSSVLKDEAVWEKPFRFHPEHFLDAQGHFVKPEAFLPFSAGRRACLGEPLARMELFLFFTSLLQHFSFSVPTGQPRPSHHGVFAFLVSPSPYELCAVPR

CCCNc1ncc(C(=O)Nc2cc(C(N)=O)ccc2C)s1
IC50 (PBMC [1]): 0.023 µM
IC50 [2]: 0.0041 µM

CNC(=O)c1ccc(C)c(N2Cc3nc(NC(C)C)sc3C2=O)c1
IC50 [2]: 0.11 µM

CCCNc1nc2c(s1)C(=O)N(c1cc(C(=O)NC)ccc1C)C2
IC50 [2]: 0.27 µM

CCNC(=O)c1ccc(C)c(NC(=O)c2cnc(NC(C)C)s2)c1
IC50 (PBMC [1]): 0.011 µM
IC50 [3]: > 50 µM
inhibition in vivo at 5 mg/kg (Mus musculus [4]): 68%
concentration (Serum): 330 nM
IC50 [2]: 0.0034 µM

Cc1ccc(C(N)=O)cc1NC(=O)c1cnc(NC(C)C)s1
IC50 (PBMC [1]): 0.035 µM
IC50 [3]: > 50 µM
IC50 [2]: 0.0032 µM

Cc1ccc(C(=O)Nc2ccn[nH]2)cc1NC(=O)c1cnc(NC(C)C)s1
IC50 (PBMC [1]): 0.0079 µM
IC50 [2]: 0.0042 µM

Cc1ccc(C(=O)Nc2ccnn2C)cc1NC(=O)c1cnc(NC(C)C)s1
IC50 (PBMC [1]): 0.0064 µM
IC50 [3]: 5.8 µM
IC50 [2]: 0.0054 µM

CCNC(=O)c1ccc(C)c(N2Cc3nc(NC(C)C)sc3C2=O)c1
IC50 (PBMC [1]): > 0.25 µM
IC50 [2]: 0.034 µM

CC[C@@H](C)Nc1ncc(C(=O)Nc2cc(C(=O)NC)ccc2C)s1
Cmax [5]: 8700 nM
AUC(0-t) at 24 h [6]: 25 µM·h
concentration at 24 h [7]: 7.6 nM
bioavailability [8]: 75%
Activity (Rattus norvegicus [9]): Active
Activity (Rattus norvegicus [10]): Active
inhibition in vivo at 0.3 mg/kg (Rattus norvegicus [11]): 46%
concentration at 18 h [12]: 8.1 nM
concentration at 18 h [13]: 16 nM
IC50 (PBMC [1]): 0.0029 µM
IC50 [3]: 22 µM
ED50 (Rattus norvegicus [14]): 2 mg/kg
IC50 (PBMC [15]): 0.099 µM
IC50 (Blood [16]): 0.054 µM
IC50 (Blood [17]): 0.6 µM
Stability (Liver microsomes [18]): 0 nmol/min/mg
Stability (Liver microsomes [19]): 0 nmol/min/mg
Stability (Liver): 0 nmol/min/mg
Activity (Cytochrome P450 1A2): > 40 µM
Activity (Cytochrome P450 2C9): > 40 µM
Activity (Cytochrome P450 2C19): > 40 µM
Activity (Cytochrome P450 2D6): > 40 µM
Activity (Cytochrome P450 3A4): > 40 µM
inhibition at 30 µM (hERG (KCNH2)): 7%
fraction unbound [20]: 0.18
Papp [21]: 8.3 ×10⁻⁶ cm/s
solubility [22]: 22 µg/mL (≈ 63.5 µM)
half-life [23]: 1.8 h
clearance [24]: 14.1 mL/min/kg
Vd [25]: 1.8 L/kg
inhibition in vivo at 5 mg/kg (Mus musculus [26]): 46%

Cc1cccc(Cl)c1NC(=O)c1cnc(NC(C)C)s1
IC50 (PBMC [1]): 0.16 µM
IC50 [2]: 0.013 µM

Cc1cccc(Cl)c1NC(=O)c1cnc(Nc2ccccc2)s1
IC50 [2]: 0.062 µM

CCCNc1ncc(C(=O)Nc2cc(C(=O)NC)ccc2C)s1
IC50 (PBMC [1]): 0.042 µM
IC50 [3]: 4.8 µM
IC50 [2]: 0.0045 µM

CNC(=O)c1ccc(C)c(N2Cc3nc(NC4CCCC4)sc3C2=O)c1
IC50 [2]: 0.11 µM

CNC(=O)c1ccc(C)c(NC(=O)c2cnc(NC(C)C)s2)c1
IC50 (PBMC [1]): 0.0087 µM
IC50 [3]: > 50 µM
inhibition in vivo at 5 mg/kg (Mus musculus [4]): 62%
Activity (Mus musculus [27]): inactive
concentration (Serum): 400 nM
IC50 [2]: 0.0035 µM

CCCNc1nc2c(s1)C(=O)N(c1cc(C(=O)NCC)ccc1C)C2
IC50 [2]: 0.16 µM

Cc1cccc(Cl)c1NC(=O)c1cnc(NC2CC2)s1
IC50 (PBMC [1]): 1.5 µM
IC50 [3]: 0.14 µM
IC50 [2]: 0.039 µM

CC[C@H](C)Nc1ncc(C(=O)Nc2cc(C(=O)NC)ccc2C)s1
IC50 (PBMC [1]): 0.0041 µM
IC50 [3]: > 50 µM
inhibition in vivo at 5 mg/kg (Mus musculus [4]): 69%
concentration (Serum): 250 nM

Cc1ccc(C(=O)Nc2ccon2)cc1NC(=O)c1cnc(NC(C)C)s1
IC50 (PBMC [1]): 0.001 µM

CCCNc1ncc(C(=O)Nc2c(C)cccc2Cl)s1
IC50 (PBMC [1]): > 2 µM
IC50 [2]: 0.028 µM

Cc1cccc(Cl)c1NC(=O)c1cnc(NC2CCC2)s1
IC50 [3]: 3.31 µM
IC50 [2]: 0.036 µM

CCNc1ncc(C(=O)Nc2c(C)cccc2Cl)s1
IC50 [2]: 0.14 µM

CCCNc1nc(C)c(C(=O)Nc2cc(C(=O)NCC)ccc2C)s1
IC50 [2]: 0.13 µM

CCNC(=O)c1ccc(C)c(NC(=O)c2sc(NCC)nc2C)c1
IC50 [2]: 0.33 µM

CNC(=O)c1ccc(C)c(NC(=O)c2cnc(NCCOC)s2)c1
IC50 (PBMC [1]): > 0.25 µM
IC50 [2]: 0.022 µM

CCCNc1ncc(C(=O)Nc2cc(C(=O)NCC)ccc2C)s1
IC50 (PBMC [1]): 0.0027 µM
IC50 [3]: 1.9 µM
Activity (Mus musculus [27]): inactive
IC50 [2]: 0.002 µM

From ChEMBL document CHEMBL1141541, “The discovery of (R)-2-(sec-butylamino)-N-(2-methyl-5-(methylcarbamoyl)phenyl) thiazole-5-carboxamide (BMS-640994)-A potent and efficacious p38alpha MAP kinase inhibitor” (Bioorg Med Chem Lett, 2008)
